Source: PubChem (several laboratories)
Shown are actives, neighbours in structure and some others; about 4.1% of the full set was active somewhere.
KCNQ1 act – potentiators or activators of human KCNQ1 potassium channel; 0.35% of 310,000 active; B-score at 10 µM; CHO-K1 KCNQ1, thallium flux FluxOR fluorescence; stronger effect = higher value;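 active = fluorescence ratio B-score, a plate-corrected score, at least three library SD, with initial intensity B-score within 5 SD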
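Medium – assay buffer, equal DMSO in all wells · Material – CHO-K1 cell line with stable KCNQ1 potassium channel expression · Signal – kinetic FluxOR thallium fluorescence, 10-s 1-Hz baseline, 110-s post-stimulus read · Compound – single concentration per compound, DMSO matched to controls · Schedule – 37 °C overnight plating, 90-min dark dye load, 20-min compound pretreatment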
KCNQ1 block – blocks the human KCNQ1 potassium channel; B-score at 10 µM; 1.3% of 310,000 active; P51787; CHO-K1 KCNQ1, FluxOR thallium flux fluorescence; stronger effect = higher value; AID 2642;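 active = compounds whose thallium flux B-score, printed positive for inhibition, exceeds three library SD while starting fluorescence stays within three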;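 note: channel opened by potassium depolarization with thallium stimulus after 20 min compound exposure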
KCNK3 inh – human KCNK3 channel inhibition, primary screen | O14649 | CHO-KCNK3 thallium flux, FluxOR fluorescence; stronger effect = lower value | B-score at 10 µM | 0.84% of 340,000 active | AID 602410;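 active = B-score under library mean minus 4 SD, starting fluorescence ratio at most library mean plus 5 SD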;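 note: more negative B-score means stronger inhibition of thallium flux through KCNK3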
KCNK9 block – human KCNK9 channel inhibition. HEK293 KCNK9, FluxOR thallium flux fluorescence; stronger effect = lower value. AID 488922. B-score at 10 µM. Q9NPC2. 1.2% of 310,000 active;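 active = ratio B-score over 3 SD below the library mean, with starting fluorescence within 5 SD of its mean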;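 note: negative B-score means less thallium flux so channel inhibition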
Cl transport mod – modulates chloride dependent transport by human KCC2; Q9H2X9; KCC2 cells, thallium flux FluoZin-2 fluorescence; B-score of Tl+ flux slope (higher = more flux/activation; lower = inhibition) at 10 µM; 2.2% of 190,000 active; AID 1456;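 active = thallium flux slope and its plate-corrected score both differing from the plate sample mean at a set confidence after two filtering rounds, in either direction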;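 note: slope of fluorescence scaled to starting intensity during 10 to 20 s after thallium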
Target sequence (Q9H2X9 whole entry, looked up): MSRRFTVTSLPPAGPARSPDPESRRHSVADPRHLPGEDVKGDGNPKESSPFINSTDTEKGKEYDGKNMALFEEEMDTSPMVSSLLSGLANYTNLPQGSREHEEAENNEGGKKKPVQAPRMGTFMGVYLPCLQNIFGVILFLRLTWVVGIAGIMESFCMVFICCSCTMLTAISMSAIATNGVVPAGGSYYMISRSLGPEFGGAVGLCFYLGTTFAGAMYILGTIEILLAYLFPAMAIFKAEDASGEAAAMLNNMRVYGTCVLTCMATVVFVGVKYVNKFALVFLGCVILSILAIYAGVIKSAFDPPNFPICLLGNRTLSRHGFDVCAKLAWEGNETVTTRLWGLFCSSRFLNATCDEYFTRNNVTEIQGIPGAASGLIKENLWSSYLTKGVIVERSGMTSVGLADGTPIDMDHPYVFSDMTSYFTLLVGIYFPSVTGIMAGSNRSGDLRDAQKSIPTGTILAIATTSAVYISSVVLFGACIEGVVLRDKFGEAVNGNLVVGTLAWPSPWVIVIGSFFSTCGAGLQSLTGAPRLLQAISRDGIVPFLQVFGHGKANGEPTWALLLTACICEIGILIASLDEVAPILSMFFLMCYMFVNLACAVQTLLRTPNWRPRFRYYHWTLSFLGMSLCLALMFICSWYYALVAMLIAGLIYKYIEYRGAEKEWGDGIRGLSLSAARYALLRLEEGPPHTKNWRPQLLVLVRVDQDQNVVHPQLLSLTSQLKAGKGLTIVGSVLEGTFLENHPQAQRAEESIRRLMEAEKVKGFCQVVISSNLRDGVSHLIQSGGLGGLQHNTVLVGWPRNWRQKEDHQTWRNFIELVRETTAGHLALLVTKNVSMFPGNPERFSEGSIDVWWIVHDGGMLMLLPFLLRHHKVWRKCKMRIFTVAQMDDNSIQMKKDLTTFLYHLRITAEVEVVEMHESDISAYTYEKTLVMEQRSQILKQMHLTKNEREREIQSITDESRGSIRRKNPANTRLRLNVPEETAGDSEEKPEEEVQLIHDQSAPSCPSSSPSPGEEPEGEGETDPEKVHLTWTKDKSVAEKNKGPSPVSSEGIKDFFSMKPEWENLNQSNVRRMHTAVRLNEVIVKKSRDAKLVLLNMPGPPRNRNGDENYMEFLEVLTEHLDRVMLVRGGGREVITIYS
hERG protect – shields human hERG channel from block by proarrhythmic agents. Q12809. activation (rescue from dofetilide block), less the hit threshold, % at 10 µM. 0.51% of 310,000 active. CHO-hERG, FluxOR thallium flux, dofetilide IC70 present. AID 1511;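 active = activation above the mean of controls blocked by dofetilide plus 5 SD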;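 note: thallium influx through hERG after potassium depolarization seen as dye fluorescence rise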
KCNK9 block conf – confirmation of human KCNK9 potassium channel inhibitors | shares compounds with KCNK9 block | HEK293 KCNK9 cells, FluxOR thallium flux fluorescence | inhibition, % at 10 µM | 43% of 4,900 active | AID 492992;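 active = thallium signal inhibited by more than 5 SD of the compound-free buffer control wells, on both duplicate plates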
Kir21 sel – selectivity of KCNK9 modulators against mouse Kir2.1; shares compounds with KCNK9 block; Kir2.1 cells, FluxOR thallium flux fluorescence; inhibition, % at 10 µM; 4% of 4,900 active; AID 492993;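 active = thallium signal drop more than 5 SD beyond the mean of the no-compound control wells, seen in both duplicate plates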;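 note: signal is fluorescence rise after thallium addition divided by baseline fluorescence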
KCNK9 uninduced – second counter-screen for KCNK9 modulators: effect in non-induced cells. shares compounds with KCNK9 block. non-induced KCNK9-HEK293, FluxOR thallium flux. inhibition, % at 10 µM. 40% of 4,900 active. AID 492997;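 active = thallium signal drop beyond 5 SD of the untreated control mean, on both duplicate plates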
Hits are given with their value; – = inactive; · = not tested or not shown.

SMILES	KCNQ1 act	KCNQ1 block	KCNK3 inh	KCNK9 block	Cl transport mod	hERG protect	KCNK9 block conf	Kir21 sel	KCNK9 uninduced
O=C(c1ccccc1)c1ccc2cc(O)ccc2c1	–	–	–	–	·	–	–	–	–
Cc1cccc(C)c1-n1c(C)cc(/C=N/NC(=O)CSc2ncccn2)c1C	–	–	–	-9.5	–	–	50%	–	28%
Cc1ccccc1CN1CCN(c2nc3ccccc3s2)CC1	–	–	–	–	·	–	–	–	34.0%
Cc1cccc(OCCC(=O)Nc2ccc(C)c(S(=O)(=O)N3CCCCC3)c2)c1	–	–	–	–	–	–	–	–	–
CCOC(=O)c1c(NC(=O)C(=O)N/N=C/c2ccc(O)c(OC)c2)sc2c1CCCCC2	–	–	–	-8.5	–	–	56%	–	30%
CC(NCC(=O)NC(=O)NC1CCCC1)c1ccc(Cl)cc1Cl (stereo not drawn)	–	–	–	–	·	–	–	–	–
CCOc1ccccc1C1C(C#N)=C(N)SC(N)=C1C#N	–	–	–	–	·	–	·	·	·
CCOC(=O)N1CCc2c(sc3c2c(=O)n(Cc2ccccc2)c(=O)n3Cc2cccc(C)c2)C1	–	–	–	–	–	–	–	–	–
CCOC(=O)c1ccc(N=c2sc(C(=O)OC)cc(=O)n2Cc2ccco2)cc1	–	–	–	–	–	–	–	–	38%
COC(=O)C1=C(C)OC(N)=C(C#N)C1c1ccccc1 (stereo not drawn)	–	–	–	–	·	–	·	·	·
CCOC(=O)c1cc2cc([N+](=O)[O-])ccc2oc1=O	–	–	–	–	–	–	·	·	·
COc1cc(C2NC(=S)NC(C)=C2C(=O)c2ccccc2)ccc1O (stereo not drawn)	–	–	–	–	–	–	·	·	·
O=S(=O)(c1ccc(F)cc1)N1CC2CCCN2c2ccc(C(F)(F)F)cc21 (stereo not drawn)	–	–	–	-13	·	–	30%	–	42%
COCCNC(=O)c1cc(-c2ccc(-c3ccccc3)cc2)nc2ccccc12	–	–	–	–	·	–	·	·	·
CC1=NN(C(N)=S)C(=O)C1N=Nc1cccc(Cl)c1C (stereo not drawn)	41	–	–	–	·	–	–	–	–
O=C(CNC(=O)c1cccc(F)c1)N/N=C/c1cc(Br)ccc1OCc1ccccc1	–	–	–	–	–	–	·	·	·
O=C1Nc2ccc(Cl)cc2C(C#CC2CC2)(C(F)(F)F)O1 (stereo not drawn)	–	–	–	-8.2	·	–	48%	–	46%
CC(NC(=O)C1CCC(C(C)(C)C)CC1)C(c1ccccc1)N1CCOCC1 (stereo not drawn)	–	–	–	–	–	–	–	–	–
Cc1ccc(C)c(NS(=O)(=O)c2cc(C(=O)N3CCc4ccccc4C3)ccc2Cl)c1	–	–	–	-17	·	–	57%	–	36%
Cc1ccc(-n2c(C3CC3c3ccc(Cl)cc3)n[nH]c2=S)cc1 (stereo not drawn)	–	–	–	–	–	–	·	·	·
CCc1ccc(N2CC(C(=O)OCc3nc4ccsc4c(=O)[nH]3)CC2=O)cc1 (stereo not drawn)	·	·	–	·	·	·	·	·	·
O=C(C/C=N/OCc1ccc(F)cc1Cl)c1cnc(-c2ccccc2)s1	–	–	–	–	·	–	–	–	–
CC(=C/c1ccc(C(C)C)cc1)/C=N/NC(=O)CSc1ccccn1	–	–	–	-19.7	–	–	60.5%	–	45.0%
O=C(/C=C/c1ccccc1Br)c1ccc2c(c1)OCO2	–	–	–	–	·	–	·	·	·
CN(C)C1=NCCN1CCCCc1ccccc1	·	·	–	·	·	·	·	·	·
SMILES	KCNQ1 act	KCNQ1 block	KCNK3 inh	KCNK9 block	Cl transport mod	hERG protect	KCNK9 block conf	Kir21 sel	KCNK9 uninduced
CC(=O)Nc1ccc(S(=O)(=O)NC2=NCN(C)CN2)cc1	–	–	–	–	–	–	·	·	·
COc1ccc(C(=O)NC(=S)Nc2ccc(CN3CCOCC3)cc2)cc1Cl	–	–	–	–	·	–	–	–	–
O=C(CSc1ccccc1)NC1CCCCCC1	–	–	–	–	·	–	·	·	·
CSCCC(NS(=O)(=O)c1ccc(Cl)cc1)C(=O)OCc1c(Cl)cccc1Cl (stereo not drawn)	–	–	–	-9.2	–	–	35.5%	–	36.0%
CC(=O)Nc1ccc(-c2csc(NC(=O)CC(NC(C)=O)c3ccccc3)n2)cc1 (stereo not drawn)	–	–	–	–	·	–	·	·	·
Cc1cc(-c2ccc(C)c(S(=O)(=O)N3CC(=O)Nc4ccccc43)c2)on1	–	–	–	–	·	–	·	·	·
OCC1(Cc2cccc(Cl)c2)CCCN(Cc2sc(N3CCCC3)nc2Cl)C1 (stereo not drawn)	–	–	–	–	–	–	–	–	–
CCC(=O)N(CCC(Cc1ccccc1)c1ccc2c(c1)OCO2)Cc1ccccc1F (stereo not drawn)	–	9	–	-12.6	–	–	65.0%	–	31.5%
COc1cc(/C=C/C(=O)OCC(=O)N2CCC(Cc3ccccc3)CC2)ccc1O	–	–	–	–	–	–	–	–	–
COc1cccc(OC)c1OCCCN1CCC(Cc2ccccc2)CC1	–	–	–	–	·	–	–	–	–
Cc1nc2c(C(=O)NCCC(C)C)c[nH]n2c(=O)c1Cl	–	–	–	–	–	–	·	·	·
CC(=O)c1c(N2CCN(C)CC2)nc(=S)n(Cc2ccccc2)c1C	–	–	–	–	–	–	·	·	·
Cc1ccc(CSCC(=O)NCCc2ccccc2)cc1	–	–	–	–	–	–	–	–	–
CSc1ccc(C(=O)C2CCCN(C(=O)c3ccc4c(c3)OCO4)C2)cc1 (stereo not drawn)	–	–	–	–	·	–	–	–	–
Cc1ccc(NC2CCCN(C(=O)c3ccc4[nH]ccc4c3)C2)cc1C (stereo not drawn)	–	–	–	–	·	–	–	–	–
COc1ccc(Oc2ccc(C(F)(F)F)cc2NC(=O)c2ccc(F)cc2)cc1	–	6	–	–	–	–	–	–	–
CCOC(=O)N1CCc2c(sc3c2c(=O)n(Cc2ccccc2)c(=O)n3CC(=O)NCC2CCCO2)C1 (stereo not drawn)	–	–	–	–	·	–	·	·	·
O=S(=O)(Cc1cc(Oc2ccccc2)nc(-c2ccccc2)n1)c1ccccc1	–	–	–	–	–	–	·	·	·
COc1ccc(N2CCN(C(=O)COC(=O)[C@@H](NC(=O)OCc3ccccc3)C(C)C)CC2)cc1	·	·	–	·	·	·	·	·	·
